Measured values as given in ChEMBL document CHEMBL1821635, “Synthesis and evaluation of aliphatic-chain hydroxamates capped with osthole derivatives as histone deacetylase inhibitors” (Eur J Med Chem, 2011).
The source made the active and inactive calls. The rule behind the calls is not given here.

How the values were obtained:
[1] = target: Histone deacetylase; test: Inhibition of HDAC from human HeLa nuclear extract using Boc-Lys(Ac)-AMC as substrate incubated 30 mins before substrate addition measured after 30 mins post substrate addition by fluorescence assay; type: protein assay
[2] = tested on: PC-3; test: Antiproliferative activity against human PC3 cells after 48 hrs by SRB assay; type: functional
Procedure, shortened: (§1)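 Cells seeded in medium with 5% FBS; after 24 h a T0 set fixed with 10% TCA. Compound or vehicle (0.1% DMSO) added for 48 h, then fixed with 10% TCA, stained with 0.4% SRB in 1% acetic acid, bound dye solubilized in 10 mM Trizma base, absorbance at 515 nm. GI50 = concentration halving net protein increase versus control, from [1−(Tx−T0)/(C−T0)]×100%.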

[3] = tested on: A549; test: Antiproliferative activity against human A549 cells after 48 hrs by SRB assay; type: functional; procedure, shortened: as §1
[4] = Antiproliferative activity against human Hep3B cells after 48 hrs by SRB assay; type: functional, Hep 3B2; procedure, shortened: as §1
[5] = target: Histone deacetylase 1 (Homo sapiens, UniProt Q13547); test: Inhibition of HDAC1 using KI-177 as substrate incubated 30 mins before substrate addition measured after 30 mins post substrate addition by fluorescence assay
Sequence of Histone deacetylase 1 (Q13547 whole entry): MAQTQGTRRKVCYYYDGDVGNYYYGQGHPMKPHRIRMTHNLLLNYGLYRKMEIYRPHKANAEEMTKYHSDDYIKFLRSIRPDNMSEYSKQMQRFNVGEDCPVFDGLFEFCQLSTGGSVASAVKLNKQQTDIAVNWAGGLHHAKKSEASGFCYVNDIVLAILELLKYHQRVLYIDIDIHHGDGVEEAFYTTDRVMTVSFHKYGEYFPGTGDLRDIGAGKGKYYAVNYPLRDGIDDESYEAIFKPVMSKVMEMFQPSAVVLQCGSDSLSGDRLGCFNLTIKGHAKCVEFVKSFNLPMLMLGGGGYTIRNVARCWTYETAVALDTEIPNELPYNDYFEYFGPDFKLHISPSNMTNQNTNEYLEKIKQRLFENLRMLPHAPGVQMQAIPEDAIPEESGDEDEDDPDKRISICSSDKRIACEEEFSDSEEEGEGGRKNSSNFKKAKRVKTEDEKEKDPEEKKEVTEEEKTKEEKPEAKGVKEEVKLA

[6] = target: T1, Histone deacetylase 8 (Homo sapiens, UniProt Q9BY41); test: Inhibition of human HDAC8 using Boc-Lys(TFA)-AMC as substrate incubated 30 mins before substrate addition measured after 30 mins post substrate addition by fluorescence assay
T1 sequence (Q9BY41 whole entry): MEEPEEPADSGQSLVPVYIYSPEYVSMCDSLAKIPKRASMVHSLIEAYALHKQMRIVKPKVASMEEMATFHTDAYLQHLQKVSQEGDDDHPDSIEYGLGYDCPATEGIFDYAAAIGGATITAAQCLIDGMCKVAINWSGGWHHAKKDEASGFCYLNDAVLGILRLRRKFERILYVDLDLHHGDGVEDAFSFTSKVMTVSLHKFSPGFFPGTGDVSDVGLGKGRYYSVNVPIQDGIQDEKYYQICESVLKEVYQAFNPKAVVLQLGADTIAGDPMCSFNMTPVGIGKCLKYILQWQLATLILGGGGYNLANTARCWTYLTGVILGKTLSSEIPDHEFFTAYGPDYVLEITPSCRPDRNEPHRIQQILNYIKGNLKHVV

[7] = target: Histone deacetylase 4 (Homo sapiens, UniProt P56524); test: Inhibition of HDAC4 using Boc-Lys(TFA)-AMC as substrate incubated 30 mins before substrate addition measured after 30 mins post substrate addition by fluorescence assay
Sequence of Histone deacetylase 4 (P56524 whole entry): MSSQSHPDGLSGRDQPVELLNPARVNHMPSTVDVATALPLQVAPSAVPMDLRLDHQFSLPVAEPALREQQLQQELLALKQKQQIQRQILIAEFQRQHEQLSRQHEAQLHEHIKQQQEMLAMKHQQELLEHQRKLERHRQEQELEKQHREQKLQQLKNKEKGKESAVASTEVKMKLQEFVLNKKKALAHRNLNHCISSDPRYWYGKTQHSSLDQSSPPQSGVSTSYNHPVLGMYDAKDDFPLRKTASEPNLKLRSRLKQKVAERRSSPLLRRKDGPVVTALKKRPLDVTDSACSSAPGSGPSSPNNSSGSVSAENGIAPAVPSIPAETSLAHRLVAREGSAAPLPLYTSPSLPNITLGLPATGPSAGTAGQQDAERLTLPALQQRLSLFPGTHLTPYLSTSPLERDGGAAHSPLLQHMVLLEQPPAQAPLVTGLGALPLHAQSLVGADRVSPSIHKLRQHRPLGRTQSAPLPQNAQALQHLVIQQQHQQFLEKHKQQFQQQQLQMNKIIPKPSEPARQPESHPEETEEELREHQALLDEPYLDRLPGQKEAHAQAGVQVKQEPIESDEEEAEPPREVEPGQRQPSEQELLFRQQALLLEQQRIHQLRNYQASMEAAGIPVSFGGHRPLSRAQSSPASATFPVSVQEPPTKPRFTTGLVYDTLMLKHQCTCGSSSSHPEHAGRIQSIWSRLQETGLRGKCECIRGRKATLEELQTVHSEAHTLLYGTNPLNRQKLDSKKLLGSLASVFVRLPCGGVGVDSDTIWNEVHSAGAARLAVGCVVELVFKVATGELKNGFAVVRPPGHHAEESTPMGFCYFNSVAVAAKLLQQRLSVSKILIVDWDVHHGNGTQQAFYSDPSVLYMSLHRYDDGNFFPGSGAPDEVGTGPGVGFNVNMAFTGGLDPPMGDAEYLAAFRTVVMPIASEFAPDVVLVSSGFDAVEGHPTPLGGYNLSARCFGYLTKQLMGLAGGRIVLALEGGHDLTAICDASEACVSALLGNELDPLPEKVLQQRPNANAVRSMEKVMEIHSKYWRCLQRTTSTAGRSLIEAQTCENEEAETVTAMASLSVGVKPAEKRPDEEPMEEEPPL

[8] = target: T2, Protein deacetylase HDAC6 (Homo sapiens, UniProt Q9UBN7); test: Inhibition of HDAC6 using Boc-Lys(Ac)-AMC as substrate incubated 30 mins before substrate addition measured after 30 mins post substrate addition by fluorescence assay
T2 sequence (Q9UBN7 whole entry): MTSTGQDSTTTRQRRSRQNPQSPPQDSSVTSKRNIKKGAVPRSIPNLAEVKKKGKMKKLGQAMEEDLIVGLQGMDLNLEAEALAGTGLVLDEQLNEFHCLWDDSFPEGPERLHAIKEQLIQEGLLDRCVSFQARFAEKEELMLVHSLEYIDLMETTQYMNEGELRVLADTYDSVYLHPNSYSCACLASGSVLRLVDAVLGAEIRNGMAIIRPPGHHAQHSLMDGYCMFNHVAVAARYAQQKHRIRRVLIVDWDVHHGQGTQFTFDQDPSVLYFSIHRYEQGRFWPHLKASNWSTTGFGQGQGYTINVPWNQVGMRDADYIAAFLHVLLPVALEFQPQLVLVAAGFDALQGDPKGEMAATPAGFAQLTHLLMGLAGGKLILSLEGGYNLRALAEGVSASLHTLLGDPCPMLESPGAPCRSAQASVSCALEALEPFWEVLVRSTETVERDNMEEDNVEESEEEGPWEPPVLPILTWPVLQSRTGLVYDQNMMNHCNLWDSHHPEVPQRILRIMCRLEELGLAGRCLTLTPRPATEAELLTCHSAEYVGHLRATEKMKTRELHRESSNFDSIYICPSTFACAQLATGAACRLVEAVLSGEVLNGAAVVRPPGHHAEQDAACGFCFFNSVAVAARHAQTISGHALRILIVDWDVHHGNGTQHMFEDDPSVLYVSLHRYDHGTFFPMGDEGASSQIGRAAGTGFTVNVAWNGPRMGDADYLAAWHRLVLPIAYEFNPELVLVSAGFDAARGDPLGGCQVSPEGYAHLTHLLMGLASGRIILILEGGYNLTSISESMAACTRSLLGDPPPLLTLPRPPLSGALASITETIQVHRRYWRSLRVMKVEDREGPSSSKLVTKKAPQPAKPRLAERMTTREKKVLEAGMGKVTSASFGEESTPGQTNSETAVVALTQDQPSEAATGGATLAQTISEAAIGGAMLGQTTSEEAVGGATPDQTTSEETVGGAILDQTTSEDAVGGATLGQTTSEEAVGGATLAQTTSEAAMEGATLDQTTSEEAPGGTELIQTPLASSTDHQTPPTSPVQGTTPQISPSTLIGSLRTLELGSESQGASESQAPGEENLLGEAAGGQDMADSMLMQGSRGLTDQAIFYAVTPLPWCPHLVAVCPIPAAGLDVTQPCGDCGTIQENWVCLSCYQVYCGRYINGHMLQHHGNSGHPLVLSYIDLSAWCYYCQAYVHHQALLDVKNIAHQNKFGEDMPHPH

[9] = target: T3, Histone deacetylase (Homo sapiens) (UniProt Q13547+O15379+Q9UBN7+Q92769+Q9UQL6+Q8WUI4+Q9BY41+Q96DB2+P56524+Q9UKV0+Q969S8); test: Inhibition of HDAC in human prostate cancer cells assessed as induction of hyperacetylation of histone H3 after 16 hrs by SDS-PAGE and Western blot analysis; type: cell-based; conditions: Cancer cell lines
Procedure, shortened: (§2)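 Cells exposed to inhibitor at […] for 16 h. Whole-cell lysates made in ice-cold Tris pH 7.4 buffer with Triton X-100, protease and phosphatase inhibitors, run on 13% SDS-PAGE gels. Western blot for acetylated histone H3 (polyclonal) or acetylated alpha-tubulin (monoclonal), beta-actin as loading control, HRP secondary, ECL detection.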

[10] = target: T3, Histone deacetylase (Homo sapiens); test: Inhibition of HDAC in human prostate cancer cells assessed as induction of hyperacetylation of alpha-tubulin after 16 hrs by SDS-PAGE and Western blot analysis; type: cell-based; conditions: Cancer cell lines; procedure, shortened: as §2

Compound | IC50 [1] [nM] | GI50 ([2]; Homo sapiens, PC-3, 48 h) [nM] | GI50 ([3]; Homo sapiens, A549, 48 h) [nM] | GI50 ([4]; Homo sapiens, Hep3B, 48 h) [nM] | IC50 [5] [nM] | IC50 [6] [nM] | IC50 [7] [nM] | IC50 [8] [nM] | inhibition [9] | inhibition [10] | GI50 [2] [nM] | GI50 [3] [nM] | GI50 [4] [nM]
CC(C)CCc1c(OCCCCCCC(=O)NO)ccc2c1OC(=O)CC2 | 23.7 | > 30000 | > 30000 | > 30000 | 52.7 | 1080 | > 10000 | 40 |  |  |  |  | 
CC(C)CCc1c(OCCCCCCCC(=O)NO)ccc(CCC(=O)NO)c1O | 28.9 | 1730 | 2670 | 1270 | 41.5 | 279 | > 10000 | 14.2 |  |  |  |  | 
CC(C)CCc1c(OCCCCCCC(=O)NO)ccc(CCC(=O)NO)c1O | 24.6 | 4730 | 6160 | 4720 | 42.9 | 268 | > 10000 | 15.9 | inactive | inactive |  |  | 
CC(C)CCc1c(OCCCCCC(=O)NO)ccc2ccc(=O)oc12 | 128.2 |  | 870 | 800 |  |  |  |  |  |  |  |  | 
CC(C)CCc1c(OCCCCCC(=O)NO)ccc2c1OC(=O)CC2 | 425.5 | > 30000 | > 30000 | > 30000 |  |  |  |  |  |  |  |  | 
CC(C)CCc1c(OCCCCCCC(=O)NO)ccc2ccc(=O)oc12 | 22.2 |  | 660 | 750 | 32.3 | 553 | > 10000 | 15.2 | Dose-dependent effect | Dose-dependent effect |  |  | 
CC(C)CCc1c(OCCCCCCCC(=O)NO)ccc2c1OC(=O)CC2 | 111.7 | > 30000 | > 30000 | > 30000 |  |  |  |  |  |  |  |  | 
CC(C)CCc1c(OCCCCCC(=O)NO)ccc(CCC(=O)NO)c1O | 209.9 | 2520 | 5410 | 1980 |  |  |  |  |  |  |  |  | 
CC(C)CCc1c(OCCCCCCCC(=O)NO)ccc2ccc(=O)oc12 | 39 |  | 2190 | 3580 |  |  |  |  |  |  |  |  | 
O=C(CCCCCCC(=O)Nc1ccccc1)NO [VORINOSTAT] |  |  |  |  |  |  |  |  |  |  | 1020 | 790 | 1210
CC(C)CCc1c(OCCCCC(=O)NO)ccc2ccc(=O)oc12 | 523.2 | 1940 | 2760 | 1310 |  |  |  |  |  |  |  |  | 
CC(C)CCc1c(OCCCCC(=O)NO)ccc(CCC(=O)NO)c1O | 426.3 | 14400 | 10000 | 14100 |  |  |  |  |  |  |  |  | 
CC(C)CCc1c(OCCCCC(=O)NO)ccc2c1OC(=O)CC2 | 711.6 | > 30000 | > 30000 | > 30000 |  |  |  |  |  |  |  |  | 
